Assay results reported in ChEMBL document CHEMBL1121484, “Thrombin inhibitors. 2. Amide derivatives of N alpha-substituted L-arginine” (J Med Chem, 1980).

molecular target: Prothrombin (Bos taurus, UniProt P00735); test: Bovine thrombin concentration at which clotting time was prolonged 2x over the control.; type: functional; conditions: read-out: I50
Method in brief: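 Clotting assay at 25 °C. The read-out was the time from thrombin addition to clot formation.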

Structure (SMILES) | IC50 [µM]
CN(C)c1cccc2c(S(=O)(=O)NC(CCCNC(=N)N)C(=O)NCC3CCCCC3)cccc12 (stereo unspecified) | 40
CCC1CCN(C(=O)C(CCCNC(=N)N)NS(=O)(=O)c2ccc3c(c2)OCCCO3)CC1 (stereo unspecified) | 5
COCCCNC(=O)C(CCCNC(=N)N)NS(=O)(=O)c1cccc2c(N(C)C)cccc12 (stereo unspecified) | 60
CN(C)c1cccc2c(S(=O)(=O)NC(CCCNC(=N)N)C(=O)NC3CC3)cccc12 (stereo unspecified) | 500
CN(C)c1cccc2c(S(=O)(=O)NC(CCCNC(=N)N)C(=O)N3Cc4ccccc4C3)cccc12 (stereo unspecified) | 0.67
N=C(N)NCCCC(NS(=O)(=O)c1ccc2ccccc2c1)C(=O)N1CCCCCC1 (stereo unspecified) | 20
CN(C)c1cccc2c(S(=O)(=O)NC(CCCNC(=N)N)C(=O)NCCc3ccccc3)cccc12 (stereo unspecified) | 150
COc1ccc2cc(S(=O)(=O)NC(CCCN=C(N)N)C(=O)N3CCC(C)CC3)cc(OC)c2c1 (stereo unspecified) | 0.075
CCC1CCN(C(=O)C(CCCNC(=N)N)NS(=O)(=O)c2ccc3c(c2)CCCO3)CC1 (stereo unspecified) | 15
CC(C)NC(=O)C(CCCN=C(N)N)NS(=O)(=O)c1cccc2c(N(C)C)cccc12 (stereo unspecified) | 1100
CCCCCNC(=O)C(CCCN=C(N)N)NS(=O)(=O)c1cccc2c(N(C)C)cccc12 (stereo unspecified) | 130
CCC1CCN(C(=O)C(CCCNC(=N)N)NS(=O)(=O)c2ccc3ccc(OC)cc3c2)CC1 (stereo unspecified) | 0.1
CCCOc1cccc2c(S(=O)(=O)NC(CCCNC(=N)N)C(=O)N3CCC(CC)CC3)cccc12 (stereo unspecified) | 0.5
CCC1CCN(C(=O)C(CCCN=C(N)N)NS(=O)(=O)c2ccc3ccccc3c2)CC1 (stereo unspecified) | 1
CN(C)c1cccc2c(S(=O)(=O)NC(CCCN=C(N)N)C(=O)N3CCC(C)(C)CC3)cccc12 (stereo unspecified) | 8
CN(C)c1cccc2c(S(=O)(=O)NC(CCCN=C(N)N)C(=O)NCc3ccccc3)cccc12 (stereo unspecified) | 50
CC1CCN(C(=O)C(CCCN=C(N)N)NS(=O)(=O)c2ccc3c(c2)OCCCO3)CC1 (stereo unspecified) | 8
CCC1CCN(C(=O)C(CCCN=C(N)N)NS(=O)(=O)c2cccc3c([N+](=O)[O-])cccc23)CC1 (stereo unspecified) | 1
CCC1CCN(C(=O)C(CCCN=C(N)N)NS(=O)(=O)c2cccc3c(Cl)cccc23)CC1 (stereo unspecified) | 2
CN(C)c1cccc2c(S(=O)(=O)NC(CCCNC(=N)N)C(=O)N3CCOCC3)cccc12 (stereo unspecified) | 0.6
CN1CCN(C(=O)C(CCCN=C(N)N)NS(=O)(=O)c2cccc3c(N(C)C)cccc23)CC1 (stereo unspecified) | 2
CCC1CCN(C(=O)C(CCCN=C(N)N)NS(=O)(=O)c2cccc3c(OC)cccc23)CC1 (stereo unspecified) | 0.6
CCC1CCN(C(=O)C(CCCN=C(N)N)NS(=O)(=O)c2cccc3c(O)cccc23)CC1 (stereo unspecified) | 6

Structure (SMILES) | IC50 [µM]
CCC1CCN(C(=O)C(CCCNC(=N)N)NS(=O)(=O)c2cc(OC)c3cc(OC)ccc3c2)CC1 (stereo unspecified) | 0.1
CC1CN(C(=O)C(CCCN=C(N)N)NS(=O)(=O)c2cccc3c(N(C)C)cccc23)CC(C)O1 (stereo unspecified) | 20
CC1CCN(C(=O)C(CCCN=C(N)N)NS(=O)(=O)c2ccc3ccccc3c2)CC1 (stereo unspecified) | 4.5
CCCCCCNC(=O)C(CCCN=C(N)N)NS(=O)(=O)c1cccc2c(N(C)C)cccc12 (stereo unspecified) | 20
CCCCN(C)C(=O)C(CCCNC(=N)N)NS(=O)(=O)c1cccc2c(N(C)C)cccc12 (stereo unspecified) | 2
CCC1CCN(C(=O)C(CCCN=C(N)N)NS(=O)(=O)c2ccc3c(c2)OCCO3)CC1 (stereo unspecified) | 25
CCC1CCN(C(=O)C(CCCN=C(N)N)NS(=O)(=O)c2ccc3c(c2)C(=O)c2ccccc2C3=O)CC1 (stereo unspecified) | 1.5
CCC1CCN(C(=O)C(CCCNC(=N)N)NS(=O)(=O)c2cccc3c(OC(C)C)cccc23)CC1 (stereo unspecified) | 0.4
CN(C)c1cccc2c(S(=O)(=O)NC(CCCNC(=N)N)C(=O)NC3CCCCC3)cccc12 (stereo unspecified) | 500
N=C(N)NCCCC(NS(=O)(=O)c1cccc2ccccc12)C(=O)N1CCCCCC1 (stereo unspecified) | 10
COc1cccc2c(S(=O)(=O)NC(CCCN=C(N)N)C(=O)N3CCC(C)CC3)cccc12 (stereo unspecified) | 0.3
CCC1CCN(C(=O)C(CCCN=C(N)N)NS(=O)(=O)c2ccc3cc(OC)c(OC)cc3c2)CC1 (stereo unspecified) | 0.15
N=C(N)NCCCC(NS(=O)(=O)c1cccc2ccccc12)C(=O)N1CCC(c2ccccc2)CC1 (stereo unspecified) | 100
CCC1CCN(C(=O)C(CCCN=C(N)N)NS(=O)(=O)c2ccc3ccc(C)cc3c2)CC1 (stereo unspecified) | 0.4
CC1CCN(C(=O)C(CCCN=C(N)N)NS(=O)(=O)c2cccc3c(N(C)C)cccc23)CC1 (stereo unspecified) | 0.3
CCC1CCN(C(=O)C(CCCN=C(N)N)NS(=O)(=O)c2cccc3c(N(CC)CC)cccc23)CC1 (stereo unspecified) | 0.3
CCC1CCN(C(=O)C(CCCN=C(N)N)NS(=O)(=O)c2ccc3ccc(O)cc3c2)CC1 (stereo unspecified) | 6
N=C(N)NCCCC(NS(=O)(=O)c1cccc2c1CCCC2)C(=O)N1CCOCC1 (stereo unspecified) | 6.5
CCC1CCN(C(=O)C(CCCN=C(N)N)NS(=O)(=O)c2cccc3ccc(C)cc23)CC1 (stereo unspecified) | 1
CN(C)c1cccc2c(S(=O)(=O)NC(CCCNC(=N)N)C(=O)N3CCCC3)cccc12 (stereo unspecified) | 3.3
CN(C)c1cccc2c(S(=O)(=O)NC(CCCN=C(N)N)C(=O)N3CC4CCCC(C4)C3)cccc12 (stereo unspecified) | 10
CCCCN(C)C(=O)C(CCCNC(=N)N)NS(=O)(=O)c1ccc2ccccc2c1 (stereo unspecified) | 50
COc1cccc2cccc(S(=O)(=O)NC(CCCN=C(N)N)C(=O)N3CCC(C)CC3)c12 (stereo unspecified) | 4

Structure (SMILES) | IC50 [µM]
COc1ccc(CNC(=O)C(CCCN=C(N)N)NS(=O)(=O)c2cccc3c(N(C)C)cccc23)cc1 (stereo unspecified) | 500
CC(C)C1CCN(C(=O)C(CCCN=C(N)N)NS(=O)(=O)c2cccc3c(N(C)C)cccc23)CC1 (stereo unspecified) | 1
CN(C)c1cccc2c(S(=O)(=O)NC(CCCNC(=N)N)C(=O)N3CCCCCCCC3)cccc12 (stereo unspecified) | 2
N=C(N)NCCCC(NS(=O)(=O)c1ccc2ccccc2c1)C(=O)N1CCOCC1 (stereo unspecified) | 20
CCC1CCN(C(=O)C(CCCN=C(N)N)NS(=O)(=O)c2ccc3cc(OC(C)C)ccc3c2)CC1 (stereo unspecified) | 0.8
CN(C)c1cccc2c(S(=O)(=O)NC(CCCNC(=N)N)C(=O)N3CCC(C(C)(C)C)CC3)cccc12 (stereo unspecified) | 2
CCC1CCN(C(=O)C(CCCNC(=N)N)NS(=O)(=O)c2cccc3c(N(C)C)cccc23)CC1 (stereo unspecified) | 0.1
CCc1ccc2cc(S(=O)(=O)NC(CCCNC(=N)N)C(=O)N3CCC(CC)CC3)ccc2c1 (stereo unspecified) | 0.7
CCOc1cc2ccc(S(=O)(=O)NC(CCCN=C(N)N)C(=O)N3CCC(CC)CC3)cc2cc1OCC (stereo unspecified) | 5.5
CCC1CCN(C(=O)C(CCCN=C(N)N)NS(=O)(=O)c2ccc3cc4c(cc3c2)OCCO4)CC1 (stereo unspecified) | 10
CCCCN(C)C(=O)C(CCCN=C(N)N)NS(=O)(=O)c1cccc2ccccc12 (stereo unspecified) | 50
CCC1CCN(C(=O)C(CCCNC(=N)N)NS(=O)(=O)c2cccc3c2oc2ccccc23)CC1 (stereo unspecified) | 0.2
CC1CCCN(C(=O)C(CCCNC(=N)N)NS(=O)(=O)c2cccc3c(N(C)C)cccc23)C1 (stereo unspecified) | 6.5
CCC1CCN(C(=O)C(CCCNC(=N)N)NS(=O)(=O)c2ccc3cc(OC)ccc3c2)CC1 (stereo unspecified) | 0.2
COCCNC(=O)C(CCCNC(=N)N)NS(=O)(=O)c1cccc2c(N(C)C)cccc12 (stereo unspecified) | 4
CN(C)c1cccc2c(S(=O)(=O)NC(CCCNC(=N)N)C(=O)N3CCSCC3)cccc12 (stereo unspecified) | 2
N=C(N)NCCCC(NS(=O)(=O)c1ccc2c(c1)CCCC2)C(=O)N1CCCC1 (stereo unspecified) | 7
CCCCNC(=O)C(CCCNC(=N)N)NS(=O)(=O)c1cccc2ccccc12 (stereo unspecified) | 50
CCC1CCN(C(=O)C(CCCN=C(N)N)NS(=O)(=O)c2cccc3c(C(=O)O)cccc23)CC1 (stereo unspecified) | 1000
CCC1CCN(C(=O)C(CCCNC(=N)N)NS(=O)(=O)c2ccc3c(c2)oc2ccccc23)CC1 (stereo unspecified) | 0.3
CC1CCCCN1C(=O)C(CCCN=C(N)N)NS(=O)(=O)c1cccc2c(N(C)C)cccc12 (stereo unspecified) | 1.3
COc1ccc2ccc(S(=O)(=O)NC(CCCN=C(N)N)C(=O)N3CCC(C)CC3)cc2c1 (stereo unspecified) | 0.1
CC(C)CNC(=O)C(CCCNC(=N)N)NS(=O)(=O)c1cccc2c(N(C)C)cccc12 (stereo unspecified) | 100

Structure (SMILES) | IC50 [µM]
CCC1CCN(C(=O)C(CCCNC(=N)N)NS(=O)(=O)c2ccc3c(c2)Oc2ccccc2O3)CC1 (stereo unspecified) | 0.15
C=CCNC(=O)C(CCCN=C(N)N)NS(=O)(=O)c1cccc2c(N(C)C)cccc12 (stereo unspecified) | 10
CCC1CCN(C(=O)C(CCCNC(=N)N)NS(=O)(=O)c2cccc3c(C#N)cccc23)CC1 (stereo unspecified) | 6
CN(C)c1cccc2c(S(=O)(=O)NC(CCCN=C(N)N)C(=O)N3CCC(c4ccccc4)CC3)cccc12 (stereo unspecified) | 100
CCC1CCN(C(=O)C(CCCN=C(N)N)NS(=O)(=O)c2ccc(OC)c3ccccc23)CC1 (stereo unspecified) | 2
CN(C)c1cccc2c(S(=O)(=O)NC(CCCNC(=N)N)C(=O)N3CCCCCC3)cccc12 (stereo unspecified) | 0.9
CN(C)c1cccc2c(S(=O)(=O)NC(CCCN=C(N)N)C(=O)N3CCCCCCC3)cccc12 (stereo unspecified) | 1
CCCCN(CC)C(=O)C(CCCN=C(N)N)NS(=O)(=O)c1cccc2c(N(C)C)cccc12 (stereo unspecified) | 50
COc1cc2ccc(S(=O)(=O)NC(CCCN=C(N)N)C(=O)N3CCC(C)CC3)cc2cc1OC (stereo unspecified) | 0.15
CCCCCCCNC(=O)C(CCCNC(=N)N)NS(=O)(=O)c1cccc2c(N(C)C)cccc12 (stereo unspecified) | 100
CCC1CCN(C(=O)C(CCCNC(=N)N)NS(=O)(=O)c2ccc3c(c2)Cc2ccccc2O3)CC1 (stereo unspecified) | 0.3
CCC1CCN(C(=O)C(CCCN=C(N)N)NS(=O)(=O)c2ccc3cc(N(C)C)ccc3c2)CC1 (stereo unspecified) | 0.3
CN(Cc1ccccc1)C(=O)C(CCCN=C(N)N)NS(=O)(=O)c1cccc2c(N(C)C)cccc12 (stereo unspecified) | 7
CCNC(=O)C(CCCN=C(N)N)NS(=O)(=O)c1cccc2c(N(C)C)cccc12 (stereo unspecified) | 100
CCN(CC)C(=O)C(CCCN=C(N)N)NS(=O)(=O)c1cccc2c(N(C)C)cccc12 (stereo unspecified) | 55
CCC1CCN(C(=O)C(CCCN=C(N)N)NS(=O)(=O)c2ccc3ccccc3c2OC)CC1 (stereo unspecified) | 0.4
CCCC1CCN(C(=O)C(CCCN=C(N)N)NS(=O)(=O)c2cccc3c(N(C)C)cccc23)CC1 (stereo unspecified) | 1
CCCNC(=O)C(CCCN=C(N)N)NS(=O)(=O)c1cccc2c(N(C)C)cccc12 (stereo unspecified) | 15
COC1CCN(C(=O)C(CCCN=C(N)N)NS(=O)(=O)c2cccc3c(N(C)C)cccc23)CC1 (stereo unspecified) | 4
CCC1CCN(C(=O)C(CCCN=C(N)N)NS(=O)(=O)c2cccc3c2CCCC3)CC1 (stereo unspecified) | 0.5
CCC1CCN(C(=O)C(CCCNC(=N)N)NS(=O)(=O)c2cccc3ccccc23)CC1 (stereo unspecified) | 1
CCOc1cccc2c(S(=O)(=O)NC(CCCNC(=N)N)C(=O)N3CCC(CC)CC3)cccc12 (stereo unspecified) | 0.1
